# Columns and labels:
# MDA-MB-231 [1] = assay: Antiproliferative activity against human MDA-MB-231 cells assessed as reduction in cell viability measured after 48 hrs MTT assay; type: functional, cell-based; conditions: MDA-MB-231, 48 h
# Outline: (§1)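 Cells (MDA-MB-231, MCF-7, MCF-10A, HT-29, A549) exposed to compounds for 48 h, then viability read by MTT. IC50 is the concentration giving 50% inhibition of viability. Means ± SD of three independent experiments.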
# MCF7 = assay: Antiproliferative activity against human MCF7 cells assessed as reduction in cell viability measured after 48 hrs MTT assay; type: functional, cell-based; conditions: MCF7, 48 h; outline: as §1
# HT-29 = assay: Antiproliferative activity against human HT-29 cells assessed as reduction in cell viability measured after 48 hrs MTT assay; type: functional, cell-based; conditions: HT-29, 48 h; outline: as §1
# A549 [2] = assay: Antiproliferative activity against human A549 cells assessed as reduction in cell viability measured after 48 hrs MTT assay; type: functional, cell-based; conditions: A549, 48 h; outline: as §1
# MCF-10A = assay: Cytotoxicity against human MCF10A cells assessed as reduction in cell viability measured after 48 hrs MTT assay; type: cell-based; outline: as §1
# [3] = biological target: NAD(P)H dehydrogenase [quinone] 1 (Homo sapiens) (UniProt P15559); assay: Substrate activity at human NQO1 assessed as amount of NADH oxidation assessed per umol NQO1
# Sequence of NAD(P)H dehydrogenase [quinone] 1 (Homo sapiens) (P15559 whole entry): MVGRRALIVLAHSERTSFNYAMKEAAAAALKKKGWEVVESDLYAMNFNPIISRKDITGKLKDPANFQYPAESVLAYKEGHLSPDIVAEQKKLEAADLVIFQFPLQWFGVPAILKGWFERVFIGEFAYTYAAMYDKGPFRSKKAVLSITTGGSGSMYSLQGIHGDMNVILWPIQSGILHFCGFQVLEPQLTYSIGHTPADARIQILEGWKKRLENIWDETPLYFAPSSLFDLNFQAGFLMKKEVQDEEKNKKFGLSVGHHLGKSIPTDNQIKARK
# Outline: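 Quinones at 20 μM coincubated with NADH with and without human NQO1. Rate of NADH oxidation measured.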
# A549 [4] = assay: Induction of apoptosis in human A549 cells assessed as live cells at 2 uM measured after 24 hrs by annexinV-FITC/propidium iodide staining based flow cytometry (reference value: 95.5 %); type: functional
# A549 [5] = assay: Induction of apoptosis in human A549 cells assessed as early apoptotic cells at 2 uM measured after 24 hrs by annexinV-FITC/propidium iodide staining based flow cytometry (reference value: 0.25 %); type: functional
# A549 [6] = assay: Induction of apoptosis in human A549 cells assessed as late apoptotic cells at 2 uM measured after 24 hrs by annexinV-FITC/propidium iodide staining based flow cytometry (reference value: 3.70 %); type: functional
# A549 [7] = assay: Induction of apoptosis in human A549 cells assessed as necrotic cells at 2 uM measured after 24 hrs by annexinV-FITC/propidium iodide staining based flow cytometry (reference value: 0.54 %); type: functional
# A549 [8] = assay: Induction of ROS generation in human A549 cells at 2 uM measured after 24 hrs by DCFH-DA probe based flow cytometry (reference value: 4.92 %); type: functional
# A549 [9] = assay: Induction of apoptosis in human A549 cells assessed as live cells at 1 uM measured after 24 hrs by annexinV-FITC/propidium iodide staining based flow cytometry (reference value: 95.5 %); type: functional
# A549 [10] = assay: Induction of apoptosis in human A549 cells assessed as early apoptotic cells at 1 uM measured after 24 hrs by annexinV-FITC/propidium iodide staining based flow cytometry (reference value: 0.25 %); type: functional
# A549 [11] = assay: Induction of apoptosis in human A549 cells assessed as late apoptotic cells at 1 uM measured after 24 hrs by annexinV-FITC/propidium iodide staining based flow cytometry (reference value: 3.70 %); type: functional
# A549 [12] = assay: Induction of apoptosis in human A549 cells assessed as necrotic cells at 1 uM measured after 24 hrs by annexinV-FITC/propidium iodide staining based flow cytometry (reference value: 0.54 %); type: functional
# A549 [13] = assay: Induction of apoptosis in human A549 cells measured after 24 hrs by annexinV-FITC/propidium iodide staining based flow cytometry; type: functional, cell-based
# A549 [14] = assay: Potency index, ratio of BBI608 activity to test compound activity for induction of apoptosis in human A549 cells measured after 24 hrs by annexinV-FITC/propidium iodide staining based flow cytometry; type: functional
# Outline: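 A549 cells given test compound or BBI608, each at 2 μM, for 24 h, then stained with Annexin V-FITC/propidium iodide for 15 min. Apoptosis rate by flow cytometry; the ratio compares rates at the same concentration.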
# [15] = biological target: Signal transducer and activator of transcription 3 (Homo sapiens) (UniProt P40763); assay: Inhibition of STAT3 phosphorylation in human MDA-MB-231 cells measured after 2 hrs by Western blot analysis; type: cell-based
# Sequence of Signal transducer and activator of transcription 3 (Homo sapiens) (P40763 whole entry): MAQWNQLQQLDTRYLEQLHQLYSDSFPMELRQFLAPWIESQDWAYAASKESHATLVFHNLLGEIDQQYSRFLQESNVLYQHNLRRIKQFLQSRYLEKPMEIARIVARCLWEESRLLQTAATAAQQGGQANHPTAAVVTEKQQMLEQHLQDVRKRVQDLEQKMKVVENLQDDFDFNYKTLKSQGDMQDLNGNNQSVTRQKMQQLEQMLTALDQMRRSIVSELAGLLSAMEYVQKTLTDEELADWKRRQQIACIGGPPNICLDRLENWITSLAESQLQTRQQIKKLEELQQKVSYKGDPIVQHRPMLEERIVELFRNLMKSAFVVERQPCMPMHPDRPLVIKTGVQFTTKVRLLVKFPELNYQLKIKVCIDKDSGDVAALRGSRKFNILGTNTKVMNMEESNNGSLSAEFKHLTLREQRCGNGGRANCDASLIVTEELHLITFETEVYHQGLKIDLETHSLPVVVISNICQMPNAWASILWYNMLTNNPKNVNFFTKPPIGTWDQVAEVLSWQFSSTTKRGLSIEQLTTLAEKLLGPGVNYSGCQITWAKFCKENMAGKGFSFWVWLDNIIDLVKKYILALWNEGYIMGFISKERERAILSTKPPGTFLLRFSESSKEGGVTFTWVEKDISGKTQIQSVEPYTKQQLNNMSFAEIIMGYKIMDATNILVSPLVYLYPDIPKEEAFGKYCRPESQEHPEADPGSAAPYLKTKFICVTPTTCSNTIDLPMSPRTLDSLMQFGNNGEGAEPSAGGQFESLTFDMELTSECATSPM
# Outline: (§2)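 MDA-MB-231 cells incubated for 2 h with test compound at 2, 4 or 8 μM, or with DMSO vehicle. Phospho-STAT3 and total STAT3 detected by western blot.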
# MDA-MB-231 [16] = assay: Effect on total STAT3 level in human MDA-MB-231 cells at 2 to 8 uM measured after 2 hrs by Western blot analysis; type: cell-based; conditions: mda-mb-231, 2 h; outline: as §2
# A549 [17] = assay: Induction of ROS generation in human A549 cells at 2 uM measured after 24 hrs by DCFH-DA probe based flow cytometry relative to BBI608; type: functional
Compound,IC50 (MDA-MB-231 [1]) [nM],IC50 (MCF7) [nM],IC50 (HT-29) [nM],IC50 (A549 [2]) [nM],IC50 (MCF-10A) [nM],Activity [3] [µmol/min],Activity (A549 [4]) [%],Activity (A549 [5]) [%],Activity (A549 [6]) [%],Activity (A549 [7]) [%],Activity (A549 [8]) [%],Activity (A549 [9]) [%],Activity (A549 [10]) [%],Activity (A549 [11]) [%],Activity (A549 [12]) [%],Activity (A549 [13]),Ratio (A549 [14]),inhibition [15],Activity (MDA-MB-231 [16]),Ratio (A549 [17])
COc1ccc(-c2nsc3c2C(=O)c2cccc(O)c2C3=O)cc1,1460,1410,3880,4800,1510,38.9,–,–,–,–,–,–,–,–,–,–,–,–,–,–
CCc1nsc2c1C(=O)c1cccc(O)c1C2=O,5810,3310,3800,2830,3020,112,–,–,–,–,–,–,–,–,–,–,–,–,–,–
CC(=O)c1cc2c(o1)C(=O)c1ccccc1C2=O [NAPABUCASIN],1290,630,140,6690,540,170,94.4,0.16,4.98,0.45,23.5,–,–,–,–,–,–,–,–,–
Cc1nsc2c1C(=O)c1cccnc1C2=O,230,640,3030,1690,880,180,–,–,–,–,–,–,–,–,–,–,–,–,–,–
Cc1nsc2c1C(=O)c1ncccc1C2=O,260,310,1520,3280,130,219,84.8,0.33,13.4,1.49,57.5,92.7,0.17,6.53,0.59,Dose-dependent effect,2.5,Dose-dependent effect,Non-Toxic,3
O=C1c2cccnc2C(=O)c2c(-c3ccccc3)nsc21,660,460,2030,1350,170,175,–,–,–,–,–,–,–,–,–,–,–,–,–,–
O=C1c2ccccc2C(=O)c2c(-c3ccccc3)nsc21,10300,> 40000,18800,27500,17600,5.59,–,–,–,–,–,–,–,–,–,–,–,–,–,–
COc1ccc(-c2nsc3c2C(=O)c2cccc(OC)c2C3=O)cc1,> 40000,> 40000,> 40000,> 40000,> 40000,18,–,–,–,–,–,–,–,–,–,–,–,–,–,–
COc1ccc(-c2nsc3c2C(=O)c2cccnc2C3=O)cc1,730,1820,40000,2770,1960,209,–,–,–,–,–,–,–,–,–,–,–,–,–,–
COc1ccc(-c2nsc3c2C(=O)c2c(OC)cccc2C3=O)cc1,> 40000,> 40000,> 40000,> 40000,> 40000,8.75,–,–,–,–,7.19,–,–,–,–,–,–,–,–,–
Cc1nsc2c1C(=O)c1ccccc1C2=O,1650,4090,2670,1710,1110,68,–,–,–,–,–,–,–,–,–,–,–,–,–,–
O=C1c2ncccc2C(=O)c2c(-c3ccccc3)nsc21,400,260,1200,810,880,174,–,–,–,–,–,–,–,–,–,–,–,–,–,–
CCc1nsc2c1C(=O)c1ncccc1C2=O,1530,360,910,1380,170,91.8,–,–,–,–,–,–,–,–,–,–,–,–,–,–
CCc1nsc2c1C(=O)c1ccccc1C2=O,2590,2340,2920,700,1130,122,–,–,–,–,–,–,–,–,–,–,–,–,–,–
COc1ccc(-c2nsc3c2C(=O)c2ccccc2C3=O)cc1,35200,37500,36800,> 40000,29300,7.29,–,–,–,–,–,–,–,–,–,–,–,–,–,–
Cc1nsc2c1C(=O)c1cccc(O)c1C2=O,2670,1580,1410,1360,1370,122,–,–,–,–,–,–,–,–,–,–,–,–,–,–
CCc1nsc2c1C(=O)c1cccnc1C2=O,340,1110,2060,1510,590,28.4,–,–,–,–,–,–,–,–,–,–,–,–,–,–
Cc1nsc2c1C(=O)c1c(O)cccc1C2=O,1670,920,1620,1960,920,122,–,–,–,–,–,–,–,–,–,–,–,–,–,–
CCc1nsc2c1C(=O)c1c(O)cccc1C2=O,2720,710,1660,1380,3060,97.2,–,–,–,–,–,–,–,–,–,–,–,–,–,–
COc1cccc2c1C(=O)c1snc(-c3ccccc3)c1C2=O,22000,12100,28800,> 40000,24600,14.6,–,–,–,–,–,–,–,–,–,–,–,–,–,–

# From ChEMBL document CHEMBL4622930, “Synthesis and biological evaluation of novel isothiazoloquinoline quinone analogues” (Bioorg Med Chem Lett, 2020)
